Experiment [1] has as its target SARS-CoV-2 3CL^pro (Severe acute respiratory syndrome coronavirus 2, UniProt P0DTD1). The experiment is classed as biochemical.
The target in experiment [2] is chymotrypsin (Bos taurus, UniProt P00766). In words: Enzymatic selectivity assay against chymotrypsin. The experiment is classed as biochemical. The procedure, abridged: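 Bovine chymotrypsin (5 nM final) was preincubated for 10 min with serial dilutions of test compound in phosphate-buffered saline, pH 7.4. The reaction was started with N-succinyl-AAPF-AMC (10 μM final). Fluorescence (ex 380 nm/em 460 nm) was read every 1 min for 10 min. Reaction rates relative to DMSO controls gave the inhibition profiles.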

From paper PMC9847367 (European Journal of Medicinal Chemistry, 2023) come the findings set out here.

Molecules are shown by their SMILES. Where a name gives a salt, the structure may show the parent alone.

As usually defined, the IC50 is the concentration that gives 50% inhibition. For the compound `C/N=c1\nc(-c2ccccc2)n(-c2ccccc2)s1` [6a, N-methyl-2,3-diphenyl-1,2,4-thiadiazol-5(2H)-imine hydrobromide salt], in experiment [1], the “inhibitory activity with the addition of 4 mM DTT” value is given as “lost their inhibitory activity”. For the same compound, the half-inhibitory concentration (IC50) in experiment [2] is > 100 µM.

Regarding `C/N=c1\nc(-c2ccc(F)cc2)n(-c2ccccc2)s1` [6g, 3-(4-fluorophenyl)-N-methyl-2-phenyl-1,2,4-thiadiazol-5(2H)-imine hydrobromide salt], the “inhibitory activity with the addition of 4 mM DTT” value in experiment [1] is reported as “lost their inhibitory activity”. Also, the IC50 in experiment [2] is > 100 µM.
